Data: ChEMBL document CHEMBL1275571, “Impact of self-assembly properties on antibacterial activity of short acyl-lysine oligomers” (Antimicrob Agents Chemother, 2008)
≈ marks a conversion by molar mass, not a printed value. Non-standard residues stand in square brackets, D forms with d. Residues, ends and D or L forms follow the SMILES beside them. *: point of attachment. Palmitoyl = CCCCCCCCCCCCCCCC(=O)*; 12Ado = NCCCCCCCCCCCC(=O)O

Columns and labels:
[1] = test system: Lipid bilayer; assay: Adhesion affinity to phospholipid membrane in cell-free system at low concentration range of 0.16 to 2.5 uM
How it was run: (§1)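 Surface plasmon resonance on a POPC-POPG (3:1) small-unilamellar-vesicle bilayer on an L1 chip. Compound was in PBS pH 7.4 at the low series (0.16, 0.31, 0.62, 1.25, 2.5 μM), duplicate injections each. Affinity constants were calculated with a two-step binding model from the average of five duplicated binding curves.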

[2] = test system: Lipid bilayer; assay: Apparent affinity to phospholipid membrane in cell-free system at low concentration range of 0.16 to 2.5 uM; how it was run: as §1
[3] = test system: Enterococcus faecalis; assay: Antimicrobial activity against Enterococcus faecalis ATCC 29212 by microdilution method; type: functional
How it was run: (§2)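 Overnight LB cultures were diluted 10,000-fold and used at 2 × 105 to 4 × 10^5 CFU/ml (LB pH 7.4). They were mixed 1:1 with compound in twofold serial dilutions from 0 to 50 μΜ. Plates were incubated overnight at 37°C and read by OD620. The MIC is the concentration giving 100% inhibition. Values are from at least two independent assays run in duplicate.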

[4] = test system: Staphylococcus aureus; assay: Antimicrobial activity against Staphylococcus aureus ATCC 25923 by microdilution method; type: functional; how it was run: as §2
[5] = Cytotoxicity against human RBC assessed as hemolysis; type: organism-based; conditions: human red blood cells (RBC), read-out: LC50 (the source's name)
How it was run: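 Human red blood cells at 1% hematocrit incubated 3 h at 37°C with the compound in PBS (50 mM sodium phosphate, 150 mM NaCl, pH 7.4). Value is the concentration giving 50% hemolysis (LC50, μM). Values are rounded up to the nearest half unit, as means ± standard deviations of at least four independent experiments run in duplicate.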

[6] = test system: Lipid bilayer; assay: Apparent affinity to phospholipid membrane in cell-free system at high concentration range of 3.1 to 50 uM
How it was run: (§3)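 SPR on an L1 chip, with small unilamellar vesicles of POPC-POPG (3:1 molar ratio) as the bilayer. Compound was in PBS pH 7.4 and injected in the high series (3.1, 6.25, 12.5, 25, 50 μM), two injections per concentration. Association and dissociation curves were fitted to a two-step binding model. Constants come from five duplicated curves.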

[7] = test system: Escherichia coli; assay: Antimicrobial activity against Escherichia coli ATCC 35218 by microdilution method; type: functional; how it was run: as §2
[8] = test system: Lipid bilayer; assay: Adhesion affinity to phospholipid membrane in cell-free system at high concentration range of 3.1 to 50 uM; how it was run: as §3
[9] = test system: Pseudomonas aeruginosa; assay: Antimicrobial activity against Pseudomonas aeruginosa ATCC 9027 by microdilution method; type: functional; how it was run: as §2

CCCCCC/C=C\CCCCCCCC(=O)N[C@@H](CCCCN)C(=O)N[C@@H](CCCCN)C(=O)NCCCCCCCCCCCC(=O)N[C@@H](CCCCN)C(N)=O
K [1]: 2.1 ×10⁶ /M | Kapp [2]: 1.7 ×10⁷ /M | MBC [3]: 6 µM (≈ 5.01 µg/mL) | MBC [4]: 6 µM (≈ 5.01 µg/mL) | MIC [4]: 3 µM (≈ 2.51 µg/mL) | HC50 [5]: 8.5 µM | Kapp [6]: 4.5 ×10⁷ /M | MBC [7]: 12.5 µM (≈ 10.4 µg/mL) | MIC [7]: 6 µM (≈ 5.01 µg/mL) | K [8]: 1.5 ×10⁶ /M | MBC [9]: 50 µM (≈ 41.8 µg/mL) | MIC [9]: 12.5 µM (≈ 10.4 µg/mL)

CCCCCCCCCCCCCCCC(=O)N[C@@H](CCCCN)C(=O)N[C@@H](CCCCN)C(=O)NCCCCCCCCCCCC(=O)N[C@@H](CCCCN)C(N)=O (Palmitoyl-KK[12Ado]K-NH2)
K [1]: 2.2 ×10⁶ /M | Kapp [2]: 8.3 ×10⁷ /M | MBC [3]: > 25 µM | MBC [4]: > 25 µM | MIC [4]: 6 µM (≈ 5.02 µg/mL) | HC50 [5]: 15 µM | Kapp [6]: 4.3 ×10⁴ /M | MBC [7]: > 50 µM | MIC [7]: 25 µM (≈ 20.9 µg/mL) | K [8]: 4.3 ×10⁵ /M | MBC [9]: > 50 µM | MIC [9]: > 25 µM
